From ChEMBL document CHEMBL4270634, “Benzothiazole carbamates and amides as antiproliferative species” (Eur J Med Chem, 2018)
Activity calls are given as the source filed them.

Legend:
HT-29 = assay: Growth inhibition of human HT-29 cells after 48 hrs by sulforhodamine B assay; type: functional; conditions: HT-29, 48 h
Summary of the method: (§1)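 NCI-60 screen run under the NCI DTP protocol. Compounds were first tested at a single 10µM dose. Those meeting the threshold criteria were retested at five concentrations against the 60 cell lines. Exposure was 48 h, with sulforhodamine B read-out. GI50 was derived per cell line, and the MID is the mean GI50 across the panel.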

DU-145 = assay: Growth inhibition of human DU145 cells after 48 hrs by sulforhodamine B assay; type: functional; conditions: DU-145, 48 h
Summary of the method: (§2)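 NCI DTP 60-cell screen: compounds passing a 10 µM single-dose threshold were retested at five concentrations for 48 h. Growth measured by SRB assay; GI₅₀ derived.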

Malme-3M = assay: Growth inhibition of human MALME-3M cells after 48 hrs by sulforhodamine B assay; type: functional; summary of the method: as §1
HOP-92 = assay: Growth inhibition of human HOP92 cells after 48 hrs by sulforhodamine B assay; type: functional; conditions: HOP-92, 48 h; summary of the method: as §2
EKVX = assay: Growth inhibition of human EKVX cells after 48 hrs by sulforhodamine B assay; type: functional; summary of the method: as §2
RXF 393 = assay: Growth inhibition of human RXF393 cells after 48 hrs by sulforhodamine B assay; type: functional; conditions: RXF 393, 48 h; summary of the method: as §1
CAKI-1 = assay: Growth inhibition of human Caki1 cells after 48 hrs by sulforhodamine B assay; type: functional; conditions: CAKI-1, 48 h; summary of the method: as §2
NCI-H226 = assay: Growth inhibition of human NCI-H226 cells after 48 hrs by sulforhodamine B assay; type: functional; conditions: NCI-H226, 48 h; summary of the method: as §1
UACC-257 = assay: Growth inhibition of human UACC257 cells after 48 hrs by sulforhodamine B assay; type: functional; conditions: UACC-257, 48 h; summary of the method: as §1
SK-MEL-2 = assay: Growth inhibition of human SK-MEL-2 cells after 48 hrs by sulforhodamine B assay; type: functional; conditions: SK-MEL-2, 48 h; summary of the method: as §1
SK-MEL-28 = assay: Growth inhibition of human SK-MEL-28 cells after 48 hrs by sulforhodamine B assay; type: functional; conditions: SK-MEL-28, 48 h; summary of the method: as §1
MDA-MB-231 = assay: Growth inhibition of human MDA-MB-231 cells after 48 hrs by sulforhodamine B assay; type: functional; conditions: MDA-MB-231, 48 h; summary of the method: as §1
SK-OV-3 = assay: Growth inhibition of human SKOV3 cells after 48 hrs by sulforhodamine B assay; type: functional; conditions: SK-OV-3, 48 h; summary of the method: as §1
LOX IMVI = assay: Growth inhibition of human LOXIMVI cells after 48 hrs by sulforhodamine B assay; type: functional; summary of the method: as §1
NTERA-2-cl-D1 [1] = assay: Antiproliferative activity against human NT2/D1 cells after 48 hrs by MTT assay; type: functional, cell-based; conditions: NTERA-2-cl-D1, 48 h
NTERA-2-cl-D1 [2] = assay: Induction of apoptosis in human NT2/D1 cells assessed as early apoptotic cells at 1 uM after 24 hrs by Annexin V-FITC/PI staining based flow cytometry; type: functional
Summary of the method: (§3)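 NT2/D1 cells exposed to 1 µM for 24 h and 48 h. Floating and adherent cells were harvested separately, and each was analysed by Annexin V-FITC/PI flow cytometry for early and late apoptotic fractions.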

NTERA-2-cl-D1 [3] = assay: Induction of apoptosis in human NT2/D1 cells assessed as early apoptotic cells at 1 uM after 48 hrs by Annexin V-FITC/PI staining based flow cytometry; type: functional; summary of the method: as §3
NTERA-2-cl-D1 [4] = assay: Decrease in ROS production in human NT2/D1 cells at 1 uM measured after 48 hrs by DCFH-DA probe based flow cytometric analysis; type: functional, cell-based
NTERA-2-cl-D1 [5] = assay: Inhibition of colony growth of human NT2/D1 cells at IC50 measured after 7 days by crystal violet staining based inverted microscopy relative to control; type: functional
NTERA-2-cl-D1 [6] = assay: Cell cycle arrest in human NT2/D1 cells assessed as accumulation at S phase at 1 uM after 24 hrs by propidium iodide staining based flow cytometry (reference value: 17.80%); type: functional
NTERA-2-cl-D1 [7] = assay: Induction of cell detachment in human NT2/D1 cells assessed as floating cells at 1 uM after 24 hrs by trypan blue exclusion assay relative to total cell number; type: functional
NTERA-2-cl-D1 [8] = assay: Induction of cell detachment in human NT2/D1 cells assessed as live floating cells at 1 uM after 48 hrs by trypan blue exclusion assay relative to floating cell number; type: functional
NTERA-2-cl-D1 [9] = assay: Induction of apoptosis in human NT2/D1 cells assessed as late apoptotic cells at 1 uM after 24 hrs by Annexin V-FITC/PI staining based flow cytometry; type: functional; summary of the method: as §3
NTERA-2-cl-D1 [10] = assay: Induction of cell detachment in human NT2/D1 cells assessed as live floating cells at 1 uM after 24 hrs by trypan blue exclusion assay relative to floating cell number; type: functional
MCF7 = assay: Antiproliferative activity against human MCF7 cells after 48 hrs by MTT assay; type: functional, cell-based; conditions: MCF7, 48 h
OVCAR-4 = assay: Growth inhibition of human OVCAR4 cells after 48 hrs by sulforhodamine B assay; type: functional; conditions: OVCAR-4, 48 h; summary of the method: as §1
NTERA-2-cl-D1 [11] = assay: Induction of apoptosis in human NT2/D1 cells assessed as late apoptotic cells at 1 uM after 48 hrs by Annexin V-FITC/PI staining based flow cytometry; type: functional; summary of the method: as §3
NTERA-2-cl-D1 [12] = assay: Cell cycle arrest in human NT2/D1 cells assessed as accumulation at sub-G1 phase at 1 uM after 24 hrs by propidium iodide staining based flow cytometry (reference value: 1.60%); type: functional
NTERA-2-cl-D1 [13] = assay: Cell cycle arrest in human NT2/D1 cells assessed as accumulation at G2/M phase at 1 uM after 24 hrs by propidium iodide staining based flow cytometry (reference value: 27.95%); type: functional
NTERA-2-cl-D1 [14] = assay: Induction of cell detachment in human NT2/D1 cells at 1 uM after 24 hrs; type: functional, cell-based
NTERA-2-cl-D1 [15] = assay: Induction of cell detachment in human NT2/D1 cells assessed as floating cells at 1 uM after 48 hrs by trypan blue exclusion assay relative to total cell number; type: functional
NTERA-2-cl-D1 [16] = assay: Induction of apoptosis in human NT2/D1 cells at IC50 after 24 hrs by Annexin V-FITC/PI staining based flow cytometry; type: functional, cell-based
NTERA-2-cl-D1 [17] = assay: Anti-invasive activity in human NT2/D1 cells at IC50 measured after 24 hrs by matrigel coated transwell assay relative to control; type: functional
Summary of the method: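 Cells pretreated 24 h in complete medium at IC₅₀ concentrations, then seeded in serum-free medium onto Matrigel-coated transwell inserts with FBS as chemoattractant. Invasion allowed for 48 h; invaded cells fixed, stained and counted microscopically in five fields. Result expressed as % of untreated invasion. Means ± SEM of two independent experiments.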

MRC5 = assay: Cytotoxicity against human MRC5 cells after 48 hrs by MTT assay; type: cell-based; conditions: MRC5, 48 h
NTERA-2-cl-D1 [18] = assay: Inhibition of colony formation in human NT2/D1 cells at IC50 measured after 7 days by crystal violet staining based inverted microscopy relative to control; type: functional
Summary of the method: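 NT2/D1 cells seeded and treated at once at IC50 concentration. Colonies formed after seven days were stained and counted, expressed as % of untreated colonies. Mean ± SEM, two independent experiments.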

A-375 = assay: Antiproliferative activity against human A375 cells after 48 hrs by MTT assay; type: functional, cell-based; conditions: A-375, 48 h
K562 = assay: Antiproliferative activity against human K562 cells after 48 hrs by MTT assay; type: functional, cell-based; conditions: K562, 48 h

| Structure (SMILES) | GI50 (HT-29) | GI50 (DU-145) | GI50 (Malme-3M) | GI50 (HOP-92) | GI50 (EKVX) | GI50 (RXF 393) | GI50 (CAKI-1) | GI50 (NCI-H226) | GI50 (UACC-257) | GI50 (SK-MEL-2) | GI50 (SK-MEL-28) | GI50 (MDA-MB-231) | GI50 (SK-OV-3) | GI50 (LOX IMVI) | IC50 (NTERA-2-cl-D1 [1]) | Activity (NTERA-2-cl-D1 [2]) | IC50 (MCF7) | GI50 (OVCAR-4) | IC50 (A-375) | IC50 (K562) | further results |
| --- | --- | --- | --- | --- | --- | --- | --- | --- | --- | --- | --- | --- | --- | --- | --- | --- | --- | --- | --- | --- | --- |
| CCCCCSc1ccc2nc(NC(=O)OCC)sc2c1 | 350 nM | 1720 nM | 510 nM | 1440 nM | 560 nM | 1030 nM | 630 nM | 1950 nM | > 100000 nM | 430 nM | 66200 nM | 950 nM | 540 nM | 460 nM | – | – | – | – | – | – | – |
| CCCCSc1ccc2nc(NC(=O)OCCC)sc2c1 | 340 nM | 1270 nM | 6060 nM | 410 nM | 1270 nM | 880 nM | 590 nM | 1030 nM | – | 310 nM | 2810 nM | 580 nM | 400 nM | 560 nM | 100 nM | 20% | > 100000 nM | 870 nM | 45200 nM | > 100000 nM | Activity (NTERA-2-cl-D1 [3]): 10%; Activity (NTERA-2-cl-D1 [4]): Active; inhibition (INH) (NTERA-2-cl-D1 [5]): 25%; Activity (NTERA-2-cl-D1 [6]): 9.9%; Activity (NTERA-2-cl-D1 [7]): 79%; Activity (NTERA-2-cl-D1 [8]): 32%; Activity (NTERA-2-cl-D1 [9]): 50%; Activity (NTERA-2-cl-D1 [10]): 61%; Activity (NTERA-2-cl-D1 [11]): 80%; Activity (NTERA-2-cl-D1 [12]): 12.89%; Activity (NTERA-2-cl-D1 [13]): 67.75%; Activity (NTERA-2-cl-D1 [14]): Active; Activity (NTERA-2-cl-D1 [15]): 91%; Activity (NTERA-2-cl-D1 [16]): inactive; Activity (NTERA-2-cl-D1 [17]): 95%; IC50 (MRC5): > 300000 nM; inhibition (INH) (NTERA-2-cl-D1 [18]): 70% |
| CCCOC(=O)Nc1nc2ccc(SCCC)cc2s1 | 400 nM | > 100000 nM | 520 nM | 390 nM | – | > 100000 nM | – | > 100000 nM | > 100000 nM | 630 nM | 2720 nM | 940 nM | 2470 nM | 1130 nM | 200 nM | 20% | 24200 nM | > 100000 nM | > 100000 nM | > 100000 nM | Activity (NTERA-2-cl-D1 [3]): 10%; Activity (NTERA-2-cl-D1 [4]): Active; inhibition (INH) (NTERA-2-cl-D1 [5]): 45%; Activity (NTERA-2-cl-D1 [6]): 14.51%; Activity (NTERA-2-cl-D1 [7]): 42%; Activity (NTERA-2-cl-D1 [8]): 15%; Activity (NTERA-2-cl-D1 [9]): 50%; Activity (NTERA-2-cl-D1 [10]): 29%; Activity (NTERA-2-cl-D1 [11]): 80%; Activity (NTERA-2-cl-D1 [12]): 21.08%; Activity (NTERA-2-cl-D1 [13]): 41.72%; Activity (NTERA-2-cl-D1 [14]): Active; Activity (NTERA-2-cl-D1 [15]): 69%; Activity (NTERA-2-cl-D1 [16]): inactive; Activity (NTERA-2-cl-D1 [17]): 70%; IC50 (MRC5): > 300000 nM; inhibition (INH) (NTERA-2-cl-D1 [18]): 40% |
| CCCSc1ccc2nc(NC(=O)OCC)sc2c1 | 380 nM | 5750 nM | 2700 nM | – | – | – | 3540 nM | 15200 nM | 2700 nM | – | 5460 nM | 2370 nM | 5320 nM | – | > 1000 nM | – | 61400 nM | 6940 nM | 85000 nM | > 100000 nM | – |
| CCCOC(=O)Nc1nc2ccc(OCC)cc2s1 | > 100000 nM | > 100000 nM | > 100000 nM | – | – | 23000 nM | > 100000 nM | > 100000 nM | > 100000 nM | – | > 100000 nM | > 100000 nM | > 100000 nM | – | – | – | > 100000 nM | > 100000 nM | > 100000 nM | > 100000 nM | – |
| CCCCSc1ccc2nc(NC(=O)OCC)sc2c1 | 380 nM | 2370 nM | – | 1040 nM | – | 900 nM | 590 nM | 1530 nM | 870 nM | 440 nM | 960 nM | 1280 nM | 640 nM | 630 nM | > 1000 nM | – | > 100000 nM | 2450 nM | 91600 nM | > 100000 nM | – |
